The species entered for data set [1] is Rattus norvegicus. The data set can be described thus: (§1) Compound tested for adrenochrome formation in rat hepatic mycrosomal incubation. It counts as functional. The method, boiled down:
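Superoxide read as adrenochrome from epinephrine (in 0.01 N HCl) with phenobarbital-induced rat liver microsomes (300 µg) at 37 °C; NADPH 0.4 mM added to sample cuvette after 1 min. Rate at 480 nm (ε 4.02 mM-1 cm-1); drug ≤100 µM in 150 mM KCl-50 mM Tris pH 7.4; % stimulation over basal rate; triplicate, mean ± standard error.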

Data set [2] is filed under the species Rattus norvegicus. The experiment in a line: (§2) Compound tested for NADPH oxidation in rat hepatic mycrosomal incubation. It counts as functional. The essentials: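 Phenobarbital-induced rat liver microsomes (300 µg), 37 °C, no epinephrine; NADPH 0.4 mM added to sample cuvette only. A340 followed; % oxidation = (1 − A340/A'340)×100 vs cuvette not activated by microsomes; % stimulation = (drug rate − basal rate)/basal rate ×100. Drugs in 150 mM KCl-50 mM Tris pH 7.4; triplicate analyses, mean ± standard error.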

Data set [3] relates to P388. The experiment in a line: Inhibition of RNA synthesis was measured as the concentration required to cause 50% reduction (in 1h) in 2-[14C]uridine incorporation into acid precipitable material using P388 cells. The data set is classed as functional, cell-based. The conditions noted are these: Mus musculus, P388, 1 h.
For data set [4], the system named is P388. The experiment in a line: Inhibition of DNA synthesis was measured as the concentration required to cause 50% reduction (in 1h) in methyl [3H]thymidine incorporation into acid precipitable material using P388 cells. The data set is classed as functional, cell-based. The conditions noted are these: Mus musculus. The method, boiled down: (§3)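 P388 cells were exposed for 1 h. IC50 (µM) was taken as 50% reduction of methyl-[3H]thymidine (DNA) or 2-[14C]uridine (RNA) incorporation into acid-precipitable material. The ratio is IC50 DNA divided by IC50 RNA.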

Data set [5] can be described thus: Minimum tolerated dose is the lethal dose for 10% normal mice for deaths during 21 days. The data set is classed as ADME, organism-based. The conditions noted are these: mouse, in vivo. The essentials: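 Tumor-free male BDF1 mice (18–22 g) received a broad dose range ip in 5% dimethyl sulfoxide-saline on days 1, 5 and 9. Deaths were recorded over 21 days. The LD10 (dose killing 10% of animals) was calculated from a plot of log-dose vs. percent mortality.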

Data set [6] in a line: Therapeutic index (MTD/MED) value of the compound. Particulars: read-out: TI.
A short description of data set [7]: IC50 DNA/IC50 RNA ratio of the compound. It counts as functional. The method, boiled down: as §3
For data set [8], the species on record is Rattus norvegicus. The data set is described as §2. The data set is classed as functional. The essentials: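 Phenobarbital-induced male Sprague-Dawley rat liver microsomes were placed in both cuvettes, without epinephrine. NADPH 0.4 mM was added to the sample side only, and absorbance was read at 340 nm. Percent stimulation = (drug rate − basal)/basal × 100. Values are the average ± standard errors of triplicates.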
This is another data set of the same source.

For data set [9], the species on record is Rattus norvegicus. The description is as §1. The data set is classed as functional. The method, boiled down: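 Adrenochrome assay for superoxide: epinephrine in 0.01 N HCl plus 300 µg of phenobarbital-induced rat liver microsomes at 37 °C. NADPH 0.4 mM was added to the sample side 1 min later, and the rate was read at 480 nm (ε 4.02 mM−1 cm−1). Drugs were at ≤100 µM, made in 150 mM KCl–50 mM Tris, pH 7.4. Percent stimulation is over basal rate, in triplicate.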
This is another data set of the same source.

In data set [10] the test system is Mus musculus. The experiment in a line: In vivo antitumor activity was determined against B16 melanoma mice as number of mice survived after administration of 1200 ug/Kg dose of compound; Value represented as no of survivors/ treated = 1/9. It counts as functional.
The test system of data set [11] is Mus musculus. The experiment in a line: Antitumor activity against B16 melanoma in terms of percentage increase in life span in mice at an optimal dose of 1200 ug/kg administered ip. It counts as functional.
The test system of data set [12] is Mus musculus. The data set can be described thus: Antitumor activity against P388 leukemia cells in terms of percentage increase in life span in mice at an optimal dose of 1200 ug/kg administered ip. The data set is classed as functional.
The species named for data set [13] is Mus musculus. The experiment in a line: Dose providing an increase in the life span of 45% over control in P388 tumor bearing mice. The data set is classed as functional. The conditions noted are these: read-out: MED. The essentials: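 MED is the ip dose in mg/kg, given on days 1, 5 and 9 starting 1 day after implantation, that gives a 45% increase in life span over control in P388-bearing mice. It was derived from plotted log-dose response data.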

Another data set concerns CCRF-CEM. The experiment in a line: Inhibitory dose required for the inhibition of human lymphoblastic leukemia cells(CCRF-CEM). It counts as functional. The conditions noted are these: read-out: ID50 (the source's name).
Data set [14] deals with Mus musculus. The data set can be described thus: In vivo antitumor activity was determined against P388 leukemia mice as number of mice survived after administration of 1200 ug/Kg dose of compound; Value represented as no of survivors/ treated = 0/8. The data set is classed as functional.
The test system of data set [15] is Mus musculus. The data set can be described thus: Antitumor activity against P388 leukemia cells in terms of median survival time of mice at an optimal dose of 1200 ug/kg administered ip. The data set is classed as functional.
The subject of data set [16] is Mus musculus. The experiment in a line: Antitumor activity against B16 melanoma in terms of median survival time of mice at an optimal dose of 1200 ug/kg administered ip. The data set is classed as functional.

Regarding `CCN(CC)C(=O)c1c2nc3c(C(=O)N(CC)CC)c(N)c(O)c(C)c3oc-2c(C)c(=O)c1N`, the adrenochrome formation in the data set filed under Rattus norvegicus [1] was 2.13 nM min-1 (mg of protein)-1. Besides, the NADPH oxidation in the data set listed under Rattus norvegicus [2] is 8.9 nM min-1 (mg of protein)-1.

By MTD is commonly meant the largest dose that counted as tolerated. Higher therefore signals better tolerability. For `Cc1c2oc3c(C)c4oc(-c5ccccc5)nc4c(C(=O)N[C@@H]4C(=O)N[C@H](C(C)C)C(=O)N5CCC[C@H]5C(=O)N(C)CC(=O)N(C)[C@@H](C(C)C)C(=O)O[C@@H]4C)c3nc-2c(C(=O)N[C@@H]2C(=O)N[C@H](C(C)C)C(=O)N3CCC[C@H]3C(=O)N(C)CC(=O)N(C)[C@@H](C(C)C)C(=O)O[C@@H]2C)cc1=O`, the IC50 came out at 3200 nM in the data set with P388 [3] and 5700 nM with P388 [4]. The same compound yielded an MTD at 504 h in [5] of 2 mg/kg. For the same compound, the selectivity ratio in data set [6] was determined as 10.

Turning to `Cc1c2oc3c(C)c(O)c(N)c(C(=O)N[C@@H]4C(=O)N[C@H](C(C)C)C(=O)N5CCC[C@H]5C(=O)N(C)CC(=O)N(C)[C@@H](C(C)C)C(=O)O[C@@H]4C)c3nc-2c(C(=O)N[C@@H]2C(=O)N[C@H](C(C)C)C(=O)N3CCC[C@H]3C(=O)N(C)CC(=O)N(C)[C@@H](C(C)C)C(=O)O[C@@H]2C)c(N)c1=O`, the IC50 was found to be 1150 nM with P388 [3] and 1110 nM in the data set with P388 [4]. In addition, the MTD at 504 h in [5] was 2.4 mg/kg. Further, the selectivity ratio in [6] is 96.

As for `Cc1c2oc3c(C)ccc(C(=O)N[C@@H]4C(=O)N[C@H](C(C)C)C(=O)N5CCC[C@@H]5C(=O)NCC(=O)N[C@@H](C(C)C)C(=O)O[C@@H]4C)c3nc-2c(C(=O)N[C@H]2C(=O)N[C@@H](C(C)C)C(=O)N3CCC[C@H]3C(=O)NCC(=O)N[C@H](C(C)C)C(=O)O[C@H]2C)c(N)c1=O`, the Ratio in [7] came to 22.4.

Turning to `Cc1c2oc3c(C)c(O)c(N)c(C(=O)N[C@H]4C(=O)N[C@@H](C(C)C)C(=O)N5CCC[C@H]5C(=O)N(C)CC(=O)N(C)[C@H](C(C)C)C(=O)O[C@H]4C)c3nc-2c(C(=O)N[C@@H]2C(=O)N[C@H](C(C)C)C(=O)N3CCC[C@@H]3C(=O)N(C)CC(=O)N(C)[C@@H](C(C)C)C(=O)O[C@@H]2C)cc1=O`, the Ratio in data set [7] was 1.

`Cc1c2oc3c(C)c4oc(-c5ccccc5)nc4c(C(=O)N[C@H]4C(=O)N[C@@H](C(C)C)C(=O)N5CCC[C@H]5C(=O)N(C)CC(=O)N(C)[C@H](C(C)C)C(=O)O[C@H]4C)c3nc-2c(C(=O)N[C@@H]2C(=O)N[C@H](C(C)C)C(=O)N3CCC[C@@H]3C(=O)N(C)CC(=O)N(C)[C@@H](C(C)C)C(=O)O[C@@H]2C)c(N)c1=O`: the Ratio in data set [7] is 11.4.

As to `Cc1c2oc3c(C)c4oc(-c5ccccc5)nc4c(C(=O)N[C@@H]4C(=O)N[C@H](C(C)C)C(=O)N5CCC[C@H]5C(=O)N(C)CC(=O)N(C)[C@@H](C(C)C)C(=O)O[C@@H]4C)c3nc-2c(C(=O)N[C@@H]2C(=O)N[C@H](C(C)C)C(=O)N3CCC[C@H]3C(=O)N(C)CC(=O)N(C)[C@@H](C(C)C)C(=O)O[C@@H]2C)c(N)c1=O`, the IC50 was 70 nM in the data set with P388 [3] and 800 nM with P388 [4]. Besides, the MTD at 504 h in data set [5] was 1.8 mg/kg. Moreover, in data set [6], the selectivity ratio was 60.

On to `CCN(CC)C(=O)c1cc(=O)c(C)c2oc3c(C)c4oc(-c5ccccc5)nc4c(C(=O)N(CC)CC)c3nc1-2`, for which, in the data set listed under Rattus norvegicus [8], the NADPH oxidation is given as 8.9 nM min-1 (mg of protein)-1. Further, the adrenochrome formation in the data set filed under Rattus norvegicus [9] is 2.13 nM min-1 (mg of protein)-1.

For the compound `Cc1c2oc3c(C)c4oc(-c5ccccc5)nc4c(C(=O)N[C@H]4C(=O)N[C@@H](C(C)C)C(=O)N5CCC[C@H]5C(=O)NCC(=O)N(C)[C@H](C(C)C)C(=O)O[C@H]4C)c3nc-2c(C(=O)N[C@@H]2C(=O)N[C@H](C(C)C)C(=O)N3CCC[C@@H]3C(=O)NCC(=O)N[C@@H](C(C)C)C(=O)O[C@@H]2C)cc1=O`, the Ratio in data set [7] was 1.78.

As a reminder, the ILS is how much longer treated animals lived than controls. A lower ILS goes with a small benefit in survival. On to `Cc1c2oc3c(C)c(O)c(N)c(C(=O)N[C@@H]4C(=O)N[C@H](C(C)C)C(=O)N5CCC[C@H]5C(=O)N(C)CC(=O)N(C)[C@@H](C(C)C)C(=O)O[C@@H]4C)c3nc-2c(C(=O)N[C@@H]2C(=O)N[C@H](C(C)C)C(=O)N3CCC[C@H]3C(=O)N(C)CC(=O)N(C)[C@@H](C(C)C)C(=O)O[C@@H]2C)cc1=O` [listing 1 of 2 here], for which the Survivors in the data set on Mus musculus [10] was 1; with Mus musculus [14], 0. Moreover, the results for the ILS at 1.2 mg/kg in the data set with Mus musculus [11] and with Mus musculus [12] were 52% and 136%, respectively. Also, the minimal effective dose in the data set listed under Mus musculus [13] was 0.275 mg/kg. In addition, in the data set on CCRF-CEM, the IC50 came out at 1000 nM. Moreover, in the data set listed under Rattus norvegicus [8], the NADPH oxidation is recorded as 29.9 nM min-1 (mg of protein)-1. Besides, in the data set filed under Rattus norvegicus [9], the adrenochrome formation is reported as 7.29 nM min-1 (mg of protein)-1. The MST amounted to 26 days in the data set on Mus musculus [15] and 44 days in the data set on Mus musculus [16].

For the compound `Cc1c2oc3c(C)c(O)c(N)c(C(=O)N[C@@H]4C(=O)N[C@H](C(C)C)C(=O)N5CCC[C@H]5C(=O)N(C)CC(=O)N(C)[C@@H](C(C)C)C(=O)O[C@@H]4C)c3nc-2c(C(=O)N[C@@H]2C(=O)N[C@H](C(C)C)C(=O)N3CCC[C@H]3C(=O)N(C)CC(=O)N(C)[C@@H](C(C)C)C(=O)O[C@@H]2C)cc1=O` [listing 2 of 2 here], the IC50 with P388 [3] and in the data set on P388 [4] was 5100 nM in each case. The same compound registered an MTD at 504 h in data set [5] of 3.5 mg/kg. Moreover, in data set [6], the selectivity ratio is 13.

Turning to `Cc1c2oc3c(C)c(O)c(N)c(C(=O)N[C@H]4C(=O)N[C@@H](C(C)C)C(=O)N5CCC[C@H]5C(=O)N(C)CC(=O)N(C)[C@H](C(C)C)C(=O)O[C@H]4C)c3nc-2c(C(=O)N[C@@H]2C(=O)N[C@H](C(C)C)C(=O)N3CCC[C@@H]3C(=O)N(C)CC(=O)N(C)[C@@H](C(C)C)C(=O)O[C@@H]2C)c(N)c1=O`, in [7], the Ratio is 0.97.

As to `Cc1nc2c(C(=O)N[C@H]3C(=O)N[C@@H](C(C)C)C(=O)N4CCC[C@H]4C(=O)N(C)CC(=O)N(C)[C@H](C(C)C)C(=O)O[C@H]3C)c3nc4c(C(=O)N[C@@H]5C(=O)N[C@H](C(C)C)C(=O)N6CCC[C@@H]6C(=O)N(C)CC(=O)N(C)[C@@H](C(C)C)C(=O)O[C@@H]5C)c(N)c(=O)c(C)c-4oc3c(C)c2o1`, the Ratio in data set [7] was 11.2.

For the compound `CCN(CC)C(=O)c1c2nc3c(C(=O)N(CC)CC)c4nc(C)oc4c(C)c3oc-2c(C)c(=O)c1N`, in the data set filed under Rattus norvegicus [8], the NADPH oxidation is 8.9 nM min-1 (mg of protein)-1. In the data set listed under Rattus norvegicus [9], the adrenochrome formation is recorded as 2.13 nM min-1 (mg of protein)-1.

These data come from ChEMBL document CHEMBL1123113, “"Reverse" and "symmetrical" analogues of actinomycin D: metabolic activation and in vitro and in vivo tumor growth inhibitory activities” (J Med Chem, 1985).
